Measured values taken from ChEMBL document CHEMBL1157291, “Discovery of bacterial fatty acid synthase inhibitors from a Phoma species as antimicrobial agents using a new antisense-based strategy” (J Nat Prod, 2006).
Converted amounts (≈) assume the structure as drawn.

Key:
[1] = system: Staphylococcus aureus; assay: Antimicrobial activity against Staphylococcus aureus RN450 transfected with plasmid SI-1941 bearing antisense to FabF assessed as drug level at which a zone formation after 18 hrs; assay type: functional
In short: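 Agar two-plate differential sensitivity assay: S. aureus RN450 carrying fabF antisense plasmid, with a vector-only control strain. Overnight LB cultures with 34 µg/mL chloramphenicol at 37 °C were inoculated 1:1000 (of OD 3.0) into LB agar with 0.2% glucose and 15 µg/mL chloramphenicol, plus 50 mM xylose for the antisense strain only. Samples were added to wells and incubated 18 h at 37 °C. MDC is the lowest 2-fold dilution giving a zone in the sensitive strain with a 5 mm zone differential over the control strain.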

[2] = system: Escherichia coli; assay: Antimicrobial activity against wild type Escherichia coli after 20 hrs; assay type: functional
In short: (§1)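 Broth MIC: cells at 10^5 CFU/mL were incubated at 37 °C for 20 h with 2-fold serial dilutions of compound in growth medium. The MIC was taken as the lowest concentration inhibiting growth.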

[3] = system: Staphylococcus aureus; assay: Antimicrobial activity against Staphylococcus aureus MB2865 after 20 hrs; assay type: functional
In short: (§2)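 MIC determination: cells inoculated at 10^5 CFU/mL, incubated at 37 °C for 20 h with 2-fold serial dilutions of compound in growth medium; MIC taken as lowest concentration inhibiting growth.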

[4] = system: Staphylococcus aureus; assay: Antimicrobial activity against methicillin-resistant Staphylococcus aureus COL after 20 hrs; assay type: functional; in short: as §2
[5] = system: Escherichia coli; assay: Antimicrobial activity against envA transfected Escherichia coli after 20 hrs; assay type: functional; in short: as §1
[6] = Inhibition of Staphylococcus aureus FAS2
In short: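 Partially purified S. aureus protein containing all FAS enzymes (1.26 µg) was preincubated 20 min at room temperature with serial dilutions of compound. Reactions were started with [2-14C]malonyl-CoA (4 µM final), run 90 min at 37 °C, stopped with perchloric acid, and read by scintillation in phospholipid-coated flash plates. IC50 was determined.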

[7] = system: Enterococcus faecium; assay: Antimicrobial activity against vancomycin-resistant Enterococcus faecium CL5791 after 20 hrs; assay type: functional; in short: as §2
[8] = system: Enterococcus faecalis; assay: Antimicrobial activity against vancomycin-sensitive Enterococcus faecalis CL8516 after 20 hrs; assay type: functional; in short: as §1

With CCCC#CC#CC=C=CCCCCCCCC(=O)O [PHOMALLENIC ACID C] the Activity [1] was 0.15 µg/mL, the MIC [2] was > 100 µg/mL and the MIC [3] was 3.9 µg/mL (≈ 14.3 µM). It also gave an MIC [4] of 3.9 µg/mL (≈ 14.3 µM), an MIC [5] of 12.5 µg/mL (≈ 45.9 µM) and an IC50 [6] of 0.77 µg/mL (≈ 2.83 µM). For the same molecule, the MIC [7] was > 100 µg/mL and the MIC [8] was > 100 µg/mL.
In the case of CCC(O)C#CC#CC=C=CCCCCC(=O)O (configuration not stated) [PHOMALLENIC ACID A], the Activity [1] is reported as 0.63 µg/mL, the MIC [2] is reported as > 250 µg/mL and the MIC [3] is reported as 250 µg/mL (≈ 1010 µM). It also gave an MIC [4] of 250 µg/mL (≈ 1010 µM), an MIC [5] of 31.3 µg/mL (≈ 127 µM) and an IC50 [6] of 22 µg/mL (≈ 89.3 µM). The MIC [7] was > 250 µg/mL and the MIC [8] was > 250 µg/mL.
For C=C/C(C)=C/[C@@]1(C)SC(=O)C(C)=C1O [THIOLACTOMYCIN], the MIC [2] was > 250 µg/mL, the MIC [4] was 64 µg/mL (≈ 304 µM) and the MIC [5] was > 250 µg/mL. For the same molecule, the MIC [7] was > 250 µg/mL and the MIC [8] was > 250 µg/mL.
C/C=C/C/C=C/CCC(=O)[C@H]1O[C@H]1C(N)=O [CERULENIN] gave an Activity [1] of 32 µg/mL, an MIC [3] of 64 µg/mL (≈ 287 µM) and an IC50 [6] of 1.5 µg/mL (≈ 6.72 µM).
In the case of CCCC#CC#CC=C=CCCCCCCC(=O)O [PHOMALLENIC ACID B], the Activity [1] is reported as 0.31 µg/mL, the MIC [2] is reported as > 100 µg/mL and the MIC [3] is reported as 7.8 µg/mL (≈ 30.2 µM). For the same molecule, the MIC [4] was 12.5 µg/mL (≈ 48.4 µM), the MIC [5] was 25 µg/mL (≈ 96.8 µM) and the IC50 [6] was 3.4 µg/mL (≈ 13.2 µM). For the same molecule, the MIC [7] was > 100 µg/mL and the MIC [8] was > 100 µg/mL.
